ChEMBL document CHEMBL5634203, “A Tiny Pocket Packs a Punch: Leveraging Pyridones for the Discovery of CNS-Penetrant Aza-indazole IRAK4 Inhibitors” (ACS Med Chem Lett, 2024)
≈ marks a conversion by molar mass, not a printed value.

What was measured:
[1] = Lipophilicity, log D of the compound at pH 7.4; assay type: physicochemical; conditions: buffer
[2] = Kinetic solubility of compound in DMSO at pH 6.8 incubated for 24 hrs; assay type: physicochemical; conditions: read-out: Kinetic_solubility
Outline: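 Kinetic solubility assay at pH 6.8. Arithmetic mean of at least two experiments.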

[3] = Intrinsic clearance in human liver microsomes; assay type: ADME, Microsome; conditions: read-out: CLH
Outline: (§1)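 Intrinsic clearance measured in human liver microsomes and in human hepatocytes and reported as scaled values. Arithmetic mean of at least two experiments.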

[4] = Intrinsic clearance in human hepatocytes; assay type: ADME, cell-based, Hepatocyte; outline: as §1
[5] = Plasma protein binding in rat assessed as unbound fraction; assay type: ADME, cell-free
[6] = Plasma protein binding in human assessed as unbound fraction; assay type: ADME, cell-free
[7] = Unbound brain-to-plasma concentration ratio in Sprague-Dawley rat brain at 1 mg/kg, iv by LC-MS/MS analysis; assay type: ADME, organism-based; conditions: read-out: K(p,uu,brain)
Outline: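 Male Sprague Dawley rats dosed by infusion as a cassette. Total drug measured in brain (Cb) and plasma (Cp). Kpu,u calculated as (Cb×Fub)/(Cp×Fup), using the unbound fractions in brain and in plasma.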

[8] = Clearance in Sprague-Dawley rat measured for 4 hrs by LC-MS/MS analysis; assay type: ADME; conditions: in vivo
Outline: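 Male Sprague Dawley rats dosed by infusion. Clearance measured during the cassette Kpu,u procedure.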

Mus musculus [9] = test: Anti-inflammatory activity in po dosed C57BL/6 mouse assessed reduction in LPS-induced IL-1beta level in plasma preincubated with compound for 60 mins followed by LPS-induction and measured after 90 mins by ELISA analysis; assay type: functional, organism-based; conditions: dose 10-100 mg/kg, time 150.0 min
Outline: (§2)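 Mice dosed orally with vehicle (0 mpk) or 10, 30 or 100 mpk, 60 min before intraperitoneal LPS. Cytokine levels and free drug concentration in plasma and brain taken 90 min after LPS. Each dose group compared by one-way ANOVA with the vehicle group given i.p. LPS.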

Mus musculus [10] = test: Anti-inflammatory activity in po dosed C57BL/6 mouse assessed reduction in LPS-induced TNFalpha level in plasma preincubated with compound for 60 mins followed by LPS-induction and measured after 90 mins by ELISA analysis; assay type: functional, organism-based; conditions: dose 10-100 mg/kg, time 150.0 min; outline: as §2
Mus musculus [11] = test: Anti-inflammatory activity in po dosed C57BL/6 mouse assessed reduction in LPS-induced MCP-1 level in plasma preincubated with compound for 60 mins followed by LPS-induction and measured after 90 mins by ELISA analysis; assay type: functional, organism-based; conditions: dose 10-100 mg/kg, time 150.0 min; outline: as §2
Mus musculus [12] = test: Anti-inflammatory activity in po dosed C57BL/6 mouse assessed reduction in LPS-induced KC-GRO level in plasma preincubated with compound for 60 mins followed by LPS-induction and measured after 90 mins by ELISA analysis; assay type: functional, organism-based; conditions: dose 10-100 mg/kg, time 150.0 min; outline: as §2
Mus musculus [13] = test: Anti-inflammatory activity in po dosed C57BL/6 mouse assessed reduction in LPS-induced IL-6 level in plasma preincubated with compound for 60 mins followed by LPS-induction and measured after 90 mins by ELISA analysis; assay type: functional, organism-based; conditions: dose 10-100 mg/kg, time 150.0 min; outline: as §2
Mus musculus [14] = test: Anti-inflammatory activity in po dosed C57BL/6 mouse assessed reduction in LPS-induced IL-1beta level in brain preincubated with compound for 60 mins followed by LPS-induction and measured after 90 mins by ELISA analysis; assay type: functional, organism-based; conditions: dose 10-100 mg/kg, time 150.0 min; outline: as §2
Mus musculus [15] = test: Anti-inflammatory activity in po dosed C57BL/6 mouse assessed reduction in LPS-induced TNFalpha level in brain preincubated with compound for 60 mins followed by LPS-induction and measured after 90 mins by ELISA analysis; assay type: functional, organism-based; conditions: dose 10-100 mg/kg, time 150.0 min; outline: as §2
Mus musculus [16] = test: Anti-inflammatory activity in po dosed C57BL/6 mouse assessed reduction in LPS-induced MCP-1 level in brain preincubated with compound for 60 mins followed by LPS-induction and measured after 90 mins by ELISA analysis; assay type: functional, organism-based; conditions: dose 10-100 mg/kg, time 150.0 min; outline: as §2
Mus musculus [17] = test: Anti-inflammatory activity in po dosed C57BL/6 mouse assessed reduction in LPS-induced KC-GRO level in brain preincubated with compound for 60 mins followed by LPS-induction and measured after 90 mins by ELISA analysis; assay type: functional, organism-based; conditions: dose 10-100 mg/kg, time 150.0 min; outline: as §2
Mus musculus [18] = test: Anti-inflammatory activity in po dosed C57BL/6 mouse assessed reduction in LPS-induced IL-6 level in brain preincubated with compound for 60 mins followed by LPS-induction and measured after 90 mins by ELISA analysis; assay type: functional, organism-based; conditions: dose 10-100 mg/kg, time 150.0 min; outline: as §2
Mus musculus [19] = test: Anti-inflammatory activity in po dosed C57BL/6 mouse assessed increase in LPS-induced IL-10 level in plasma preincubated with compound for 60 mins followed by LPS-induction and measured after 90 mins by ELISA analysis; conditions: dose 10-100 mg/kg, time 150.0 min

logD [1] | solubility kinetic at 24 h [2] [µg/mL] | microsomal CLint [3] [µL/min/mg] | CLH [4] [µL/min/mg] | fraction unbound [5] | fraction unbound [6] | Kp uu [7] | clearance [8] [mL/min/kg] | SMILES | Activity (Mus musculus [9]) | Activity (Mus musculus [10]) | Activity (Mus musculus [11]) | Activity (Mus musculus [12]) | Activity (Mus musculus [13]) | Activity (Mus musculus [14]) | Activity (Mus musculus [15]) | Activity (Mus musculus [16]) | Activity (Mus musculus [17]) | Activity (Mus musculus [18]) | Activity (Mus musculus [19])
2.61 | 6.6 (≈ 14.1 µM) | < 5.3 | 3.3 | 0.083 | 0.0127 | – | – | CC(C)Oc1nc2nn(C34COC(C)(C3)C4)cc2cc1C(=O)Nc1cccn([C@@H]2C[C@@H]2F)c1=O | – | – | – | – | – | – | – | – | – | – | –
2.74 | 56 (≈ 120 µM) | < 5.3 | 3.8 | 0.047 | 0.0232 | – | – | CC(C)Oc1cc2nn(C34COC(C)(C3)C4)cc2cc1C(=O)Nc1cccn([C@H]2C[C@H]2F)c1=O | – | – | – | – | – | – | – | – | – | – | –
2.16 | 58 (≈ 137 µM) | 7.07 | 3.43 | – | – | 1 | 11.2 | CC(C)Oc1cc2nn(C34COC(C)(C3)C4)cc2cc1C(=O)Nc1cccn(C)c1=O | Dose-Dependent Effect | Dose-Dependent Effect | Dose-Dependent Effect | Dose-Dependent Effect | Dose-Dependent Effect | Dose-Dependent Effect | Dose-Dependent Effect | Dose-Dependent Effect | Dose-Dependent Effect | Dose-Dependent Effect | Dose-Dependent Effect
2.54 | 25 (≈ 53.5 µM) | < 5.3 | 3 | 0.0718 | 0.0594 | 0.7 | 43 | CC(C)Oc1nc2nn(C34COC(C)(C3)C4)cc2cc1C(=O)Nc1cccn([C@H]2C[C@H]2F)c1=O | – | – | – | – | – | – | – | – | – | – | –
